Laboratory results reported in ChEMBL document CHEMBL1154190, “Development and screening of water-soluble analogues of progesterone and allopregnanolone in models of brain injury” (J Med Chem, 2009).

Key:
[1] = Solubility in phosphate buffered saline; format: physicochemical
In short: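 Compound added in small portions to phosphate buffered saline at room temperature with stirring until a visible saturation end point; solubility reported as mg/mL.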

[2] = Inhibition of glutamate-induced excitotoxicity in rat E18 cells assessed as reduction in cell death at 5 uM pretreated for 24 hrs before glutamate challenge measured after 24 hrs by MTT assay; format: functional
In short: (§1)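 Rat E18 primary cortical cells cultured 8-10 days in neurobasal medium, pretreated 24 h with compound (tested at 0.1-80 μM, DMSO <5 μL/mL medium), then glutamate 0.5 μM (in PBS pH 7.4) added for a further 24 h with compound still present. Viability by MTT formazan photometry; reduction in cell death vs glutamate-only control, mean ± SEM, ANOVA/Dunnett, p < 0.05.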

[3] = system: Rattus norvegicus; test: Neuroprotective effect against traumatic brain injury-induced cerebral edema in rat assessed as decrease in edema level at 8 mg/kg administered intraperitoneally 1 hr post-TBI followed by second sc dose at 6 hrs post-TBI measured after 24 hrs relative to control; format: functional; parameters: scale not given: the % may be the effect or the level left; conditions: route intraperitoneal at 1 h, then subcutaneous at 6 h
In short: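 Bilateral medial frontal cortex contusion made with a pneumatic impactor in rats under isoflurane (5% induction, 2% maintenance, N₂O/O₂), body temperature held with a heating blanket. Dosing: 8 mg/kg in 22.5% w/v 2-hydroxypropyl-β-cyclodextrin, IP at 1 h, then SC at 6 h. Sham and vehicle groups included. At 24 h, pentobarbital overdose; pericontusional tissue dried at 60 °C, 0.3 atm for 24 h. Water % = (wet−dry)/wet×100; decrease vs vehicle, mean ± SEM.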

[4] = Inhibition of glutamate-induced excitotoxicity in rat E18 cells assessed as reduction in cell death at 10 uM pretreated for 24 hrs before glutamate challenge measured after 24 hrs by MTT assay; format: functional; in short: as §1
[5] = Inhibition of glutamate-induced excitotoxicity in rat E18 cells assessed as reduction in cell death at 80 uM pretreated for 24 hrs before glutamate challenge measured after 24 hrs by MTT assay; format: functional
In short: (§2)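 Rat E18 primary cortical neurons cultured 8-10 days in neurobasal medium, pretreated 24 h with compound (0.1-80 μM, DMSO, final DMSO <5 μL/mL), then glutamate 0.5 μM (in PBS pH 7.4) for 24 h with compound still present. Viability read by MTT formazan photometry; % reduction in cell death vs glutamate control, mean ± SEM, ANOVA with Dunnett's test.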

[6] = Inhibition of glutamate-induced excitotoxicity in rat E18 cells assessed as reduction in cell death at 20 uM pretreated for 24 hrs before glutamate challenge measured after 24 hrs by MTT assay; format: functional; in short: as §2
[7] = phosphate buffered saline, read-out: solubility

Compound | solubility [1, 7] | inhibition at 5 µM [2] | Activity [3] | also measured
CC(=O)[C@H]1CC[C@H]2[C@@H]3CCC4=C[C@@H](OC(=O)[C@@H]5CCCN5)CC[C@]4(C)[C@H]3CC[C@]12C.Cl | 1530 µg/mL | 15% | – | –
CC(=O)[C@H]1CC[C@H]2[C@@H]3CCC4=C/C(=N/OC(=O)[C@@H](N)C(C)C)CC[C@]4(C)[C@H]3CC[C@]12C.Cl | – | 27% | 57% | solubility ([1]; buffer): 13000 µg/mL
CC(=O)[C@H]1CC[C@H]2[C@@H]3CC[C@H]4C[C@@H](OC(=O)[C@@H](N)C(C)C)CC[C@]4(C)[C@H]3CC[C@]12C.Cl | < 50 µg/mL | – | 40% | –
CC(=O)[C@H]1CC[C@H]2[C@@H]3CCC4=C[C@@H](OC(=O)[C@@H](N)Cc5c[nH]c6ccccc56)CC[C@]4(C)[C@H]3CC[C@]12C | – | 1% | – | –
CC(=O)[C@H]1CC[C@H]2[C@@H]3CC[C@H]4C[C@H](OC(=O)[C@@H](N)C(C)C)CC[C@]4(C)[C@H]3CC[C@]12C.Cl | < 50 µg/mL | – | 49% | –
CC(=O)[C@H]1CC[C@H]2[C@@H]3CCC4=C[C@@H](OC(=O)[C@H](C)N)CC[C@]4(C)[C@H]3CC[C@]12C.Cl | 3340 µg/mL | 13% | – | –
CC(=O)[C@H]1CC[C@H]2[C@@H]3CCC4=C/C(=N\OC(=O)[C@@H](N)C(C)C)CC[C@]4(C)[C@H]3CC[C@]12C.Cl | 15200 µg/mL | 34% | 75% | –
CC(=O)[C@H]1CC[C@H]2[C@@H]3CCC4=C[C@@H](OC(=O)[C@@H](N)Cc5ccccc5)CC[C@]4(C)[C@H]3CC[C@]12C.Cl | 610 µg/mL | – | – | –
CC(=O)[C@H]1CC[C@H]2[C@@H]3CCC4=C[C@@H](OC(=O)[C@@H](N)C(C)C)CC[C@]4(C)[C@H]3CC[C@]12C.Cl | 3850 µg/mL | 8% | – | –
CC(=O)[C@H]1CC[C@H]2[C@@H]3CC[C@@H]4C[C@H](OC(=O)[C@@H](N)C(C)C)CC[C@]4(C)[C@H]3CC[C@]12C.Cl | 300 µg/mL | – | 31% | –
CC(=O)[C@H]1CC[C@H]2[C@@H]3CC[C@@H]4C[C@@H](OC(=O)[C@@H](N)C(C)C)CC[C@]4(C)[C@H]3CC[C@]12C.Cl | < 50 µg/mL | – | 11% | –
CC(C)[C@H](N)C(=O)O[C@@H](C)[C@H]1CC[C@H]2[C@@H]3CCC4=CC(=O)CC[C@]4(C)[C@H]3CC[C@]12C | – | 23% | – | inhibition at 10 µM [4]: 30%
CC(=O)[C@H]1CC[C@H]2[C@@H]3CC[C@H]4C[C@H](O)CC[C@]4(C)[C@H]3CC[C@]12C [BREXANOLONE] | < 50 µg/mL | -3% | – | inhibition at 80 µM [5]: 40%
CC(=O)[C@H]1CC[C@H]2[C@@H]3CCC4=CC(=O)CC[C@]4(C)[C@H]3CC[C@]12C [PROGESTERONE] | < 50 µg/mL | 4% | 60% | inhibition at 20 µM [6]: 42%
